Test results as given in ChEMBL document CHEMBL3046214, “Friedelane triterpenes from Celastrus vulcanicola as photosynthetic inhibitors” (J Agric Food Chem, 2010).
The source made the active and inactive calls. The rule behind the calls is not given here.

Tested on: Spinacia oleracea
Test: Inhibition of photophosphorylation in Spinacia oleracea (spinach) leaves chloroplasts by titrimetry
Assay type: functional
Summary of the method: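 Intact spinach chloroplasts (20 μg Chl/mL) were osmotically broken in 3 mL of weakly buffered medium: 100 mM sorbitol, 10 mM KCl, 5 mM MgCl2, 0.5 mM KCN, 1 mM tricine-KOH pH 8.0, 50 μM MV and 1 mM ADP. ATP synthesis was taken from the medium alkalization rate in the linear part of illumination, calibrated by HCl back-titration, as μmol ATP (mg Chl)-1 h-1. I50 was obtained from concentration-activity plots; three replicates.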

SMILES: C[C@H]1C(=O)CC[C@@H]2[C@]1(C)CC[C@H]1[C@@]2(C)CC[C@@]2(C)[C@@H]3C[C@](C)(CO)CC[C@]3(C)CC[C@]12C
- inhibition: inactive
